According to publication PMC9434060 (Heliyon, 2022):

How the values were obtained:
XCGL-1 [1] = assay: Inhibition of XCGL-1 hemagglutination; format: cell-based, Xenopus laevis; conditions: pig red blood cells; for inhibition of hemagglutination by carbohydrates: 25 nM XCGL-1; for inhibition of agglutination: 50 nM XCGL-1, millimolar concentrations
Procedure, shortened: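 Citrated fresh pig red cells, washed in 20 mM HEPES pH 7.5, 150 mM NaCl, 10 mM CaCl2, used as a 2.5% suspension in a Terasaki plate. Two set-ups: carbohydrates at various concentrations with 25 nM lectin; EDTA or galactose at millimolar concentrations with 50 nM lectin. Plates photographed after 1 h.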

His6 XCGL-1 = His6 XCGL-1 (Xenopus laevis, UniProt Q91719); assay: Inhibition of His6 XCGL-1 hemagglutination by carbohydrates; format: cell-based; conditions: pig red blood cells, 25 nM XCGL-1
Procedure, shortened: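 Fresh pig blood collected into sodium citrate tubes. Red cells washed in 20 mM HEPES pH 7.5, 150 mM NaCl, 10 mM CaCl2 and used as a 2.5% suspension. Incubated with 25 nM lectin plus carbohydrate at various concentrations in a Terasaki plate. Agglutination photographed after 1 h. MIC is the minimum carbohydrate concentration inhibiting agglutination.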

His6 XCGL-1 CRD = assay: Inhibition of His6 XCGL-1 CRD hemagglutination by carbohydrates; format: cell-based, Xenopus laevis; conditions: pig red blood cells, 25 nM XCGL-1
Refolded XCGL-1 CRD = assay: Inhibition of refolded XCGL-1 CRD hemagglutination by carbohydrates; format: cell-based, Xenopus laevis; conditions: pig red blood cells; for inhibition of hemagglutination at 25 mM: 25 nM XCGL-1, carbohydrate 25 mM; for concentration at which inhibition of hemagglutination was observed: 25 nM XCGL-1
XCGL-1 [2] = assay: Competitive elution of XCGL-1 from lactose resin; set-up: species or system Xenopus laevis; conditions: carbohydrate 6.5 mM in binding buffer, western blot
Procedure, shortened: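 Lactose-agarose resin (250 μL) settled in a spin column and washed three times with binding buffer (20 mM HEPES pH 7.5, 150 mM NaCl, 10 mM CaCl2). Protein (250 μL, 0.1 μM) bound for 5 min, then washed three times. Elution with each carbohydrate at 6.5 mM in binding buffer; eluates analysed by western blot.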

Chain of His6 XCGL-1 (Q91719 18-313): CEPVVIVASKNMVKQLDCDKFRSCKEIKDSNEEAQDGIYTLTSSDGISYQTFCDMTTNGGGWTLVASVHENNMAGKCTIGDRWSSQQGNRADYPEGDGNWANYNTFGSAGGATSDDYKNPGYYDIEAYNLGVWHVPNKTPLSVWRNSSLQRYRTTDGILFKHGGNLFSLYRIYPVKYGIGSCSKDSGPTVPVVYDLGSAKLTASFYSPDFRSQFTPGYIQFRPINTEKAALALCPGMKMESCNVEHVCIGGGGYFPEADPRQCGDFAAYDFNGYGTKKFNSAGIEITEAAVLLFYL

| minimum inhibitory concentration (MIC) of hemagglutination (His6 XCGL-1) [mM] | minimum inhibitory concentration (MIC) of hemagglutination (His6 XCGL-1 CRD) [mM] | Structure (SMILES) | inhibition of hemagglutination by carbohydrates (XCGL-1 [1]) | competitive elution of XCGL-1 bound to lactose resin (XCGL-1 [2]) | further results |
| --- | --- | --- | --- | --- | --- |
|  |  | OC[C@H]1OC(O)[C@H](O)[C@@H](O)[C@@H]1O (some centres unmarked) [glucose] | could not inhibit hemagglutination |  |  |
|  |  | CC(=O)N[C@@H]1[C@@H](O)[C@H](O)[C@@H](CO)O[C@H]1O [N-acetylglucosamine, N-acetyl-D-glucosamine] | could not inhibit hemagglutination |  |  |
| 5 | 2.5 | CC(=O)N[C@H]1C(O)O[C@H](CO)[C@H](O)[C@@H]1O[C@H]1O[C@H](CO)[C@H](O)[C@H](O)[C@H]1O (stereo partly drawn) [α-D-Gal-(1→3)-D-GalNAc] |  | able to elute XCGL-1 competitively | inhibition of hemagglutination at 25 mM (Refolded XCGL-1 CRD): no inhibition |
|  |  | OC[C@H]1OC(O)[C@@H](O)[C@@H](O)[C@@H]1O (stereo partly drawn) [mannose, D-mannose] | could not inhibit hemagglutination |  |  |
| 15 | 10 | OC[C@H]1O[C@@H](O[C@H]2[C@H](O)[C@@H](O)[C@H](O)O[C@@H]2CO)[C@H](O)[C@@H](O)[C@H]1O [lactose, β-D-Gal-(1→4)-D-Glc] |  | able to elute XCGL-1 competitively | concentration at which inhibition of hemagglutination was observed (Refolded XCGL-1 CRD): > 20 mM |
|  |  | C[C@H](O)[C@@H](O)[C@@H](O)[C@H](O)C=O [fucose, L-fucose] | could not inhibit hemagglutination |  |  |
|  |  | CC(=O)N[C@H]1C(O)O[C@H](CO)[C@H](O)[C@@H]1O (stereo partly drawn) [N-acetylgalactosamine, N-acetyl-D-galactosamine] | could not inhibit hemagglutination |  |  |
|  |  | O=C(O)CN(CCN(CC(=O)O)CC(=O)O)CC(=O)O [EDTA] |  |  | inhibition of agglutination (XCGL-1 [1]): inhibited |
| 15 | 10 | OC[C@H]1O[C@H](OCC2O[C@@H](O)[C@H](O)[C@@H](O)[C@@H]2O)[C@H](O)[C@@H](O)[C@H]1O (stereo partly drawn) [melibiose, α-D-Gal-(1→6)-D-Glc] |  | able to elute XCGL-1 competitively | concentration at which inhibition of hemagglutination was observed (Refolded XCGL-1 CRD): > 20 mM |
| 15 | 10 | O=C[C@H](O)[C@@H](O)[C@@H](O)[C@H](O)CO [galactose, D-galactose] |  | able to elute XCGL-1 competitively | inhibition of hemagglutination at 25 mM (Refolded XCGL-1 CRD): not efficient at inhibiting hemagglutination; inhibition of agglutination (XCGL-1 [1]): inhibited |
